Yeast lifespan up: yeast lifespan extension; S. cerevisiae growth with nicotinamide, OD615; deaD strain in restrictive glucose medium; inhibition of the nicotinamide effect, % at 10 µM; 0.68% of 130,000 active; AID 775;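 active means inhibition above a set limit, placed 3 SD over the median of all compounds, cut at about 26% in these data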;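 further: 0% = nicotinamide-treated wells and 100% = cells grown without nicotinamide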
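System: Modified budding yeast, DeaD strain | Buffer or medium: Restrictive glucose medium | Also added: 1.5 mM nicotinamide | Doses: 10 µM single point, 0.25% DMSO | Schedule: 48 h compound exposure at 30 °C, humidified | Detection: Absorbance at 615 nm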
WT yeast gro inh: growth inhibition of WT yeast, mitochondrial fusion screen | inhibition, % at 10 µM | 2.1% of 190,000 active | AID 1362 | mitochondrial fusion phenotypic screen, WT strain; in the data active means inhibition above about 58%; tested in S. cerevisiae
RAM inhibit: yeast RAM network inhibition; S. cerevisiae dse1pr::URA3 reporter, 5-FOA growth OD615, 2 d; analog-sensitive cbk1-as2 kinase mutant strain; inhibition, % at 50 µM; 1.8% of 190,000 active; AID 868;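 active means inhibition above a set limit, 3 SD over mean compound inhibition, cut at about 8.4% in these data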;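 further: 0% = DMSO-only wells with no growth and 100% = 10 µM 1-NA-PP1 full growth; inhibition rescues growth on 5-FOA so higher OD means more RAM inhibition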
BB579 growth dn: chemicals that inhibit yeast BB579 growth in restrictive medium (lifespan-shortening candidates); S. cerevisiae BB579 growth, OD615, 48 h; inhibition, % at 10 µM; 0.51% of 140,000 active;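 active means inhibition above a set limit, 3 SD over the mean compound inhibition, cut at about 44% in these data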
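Test system: Saccharomyces cerevisiae DeaD strain BB579, replicative lifespan model yeast | Buffer or medium: Restrictive CSMM-D medium | Doses: One dose, 10 µM compound with 0.25% DMSO | Incubation: 48 h exposure, 30 °C | Detection: Culture absorbance at 615 nm | Control set: Amphotericin B at 10 µg/mL as positive control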
Cl transport mod: modulates chloride dependent transport by human KCC2. KCC2 cells, thallium flux FluoZin-2 fluorescence. B-score of Tl+ flux slope (higher = more flux/activation; lower = inhibition) at 10 µM. 2.2% of 190,000 active. AID 1456;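 active means thallium flux slope and its plate-corrected score both differing from the plate sample mean at a set confidence after two filtering rounds, in either direction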;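 further: slope of fluorescence scaled to starting intensity during 10 to 20 s after thallium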
Target sequence (Q9H2X9 whole entry, looked up): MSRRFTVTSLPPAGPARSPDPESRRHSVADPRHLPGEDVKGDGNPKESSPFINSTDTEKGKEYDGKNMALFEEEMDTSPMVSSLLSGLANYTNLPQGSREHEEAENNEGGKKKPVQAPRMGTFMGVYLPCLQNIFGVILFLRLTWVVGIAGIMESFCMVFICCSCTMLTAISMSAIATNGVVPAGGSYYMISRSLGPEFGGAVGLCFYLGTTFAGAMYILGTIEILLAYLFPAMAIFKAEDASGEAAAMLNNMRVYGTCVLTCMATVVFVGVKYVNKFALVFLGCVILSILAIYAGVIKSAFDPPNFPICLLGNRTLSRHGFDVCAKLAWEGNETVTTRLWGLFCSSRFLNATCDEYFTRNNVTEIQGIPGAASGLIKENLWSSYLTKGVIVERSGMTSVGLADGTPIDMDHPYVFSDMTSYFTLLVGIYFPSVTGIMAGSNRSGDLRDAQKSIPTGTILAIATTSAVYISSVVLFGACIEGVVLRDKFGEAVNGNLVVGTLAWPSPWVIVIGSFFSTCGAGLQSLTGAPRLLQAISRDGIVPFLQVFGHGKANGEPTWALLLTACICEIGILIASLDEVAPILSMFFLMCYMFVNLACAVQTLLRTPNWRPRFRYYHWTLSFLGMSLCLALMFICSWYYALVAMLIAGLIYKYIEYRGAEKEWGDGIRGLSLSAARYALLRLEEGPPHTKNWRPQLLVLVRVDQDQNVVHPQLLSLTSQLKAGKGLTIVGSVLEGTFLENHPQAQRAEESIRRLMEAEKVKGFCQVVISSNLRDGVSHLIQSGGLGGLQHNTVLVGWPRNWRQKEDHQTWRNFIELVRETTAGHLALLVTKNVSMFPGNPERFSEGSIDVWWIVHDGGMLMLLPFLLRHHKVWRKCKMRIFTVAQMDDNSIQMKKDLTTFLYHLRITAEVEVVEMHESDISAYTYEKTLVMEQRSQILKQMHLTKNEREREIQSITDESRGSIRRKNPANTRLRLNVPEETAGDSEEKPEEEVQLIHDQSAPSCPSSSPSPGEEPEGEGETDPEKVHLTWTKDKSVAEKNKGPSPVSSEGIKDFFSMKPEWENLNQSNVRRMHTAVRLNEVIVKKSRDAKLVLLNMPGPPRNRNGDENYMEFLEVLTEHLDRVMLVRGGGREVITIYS
* marks the source's active call; other numbers are inactive results; · = no result given. Most compounds without a hit are left out; they make up all but 5.5% or so of the library.

SMILES | Yeast lifespan up | WT yeast gro inh | RAM inhibit | BB579 growth dn | Cl transport mod
CC1CCCC(C)N1C(=O)Cn1c(SCC(=O)NCc2ccc3c(c2)OCO3)nc2ccccc21 (configuration not stated) | -11 | 11 | 8.9* | -59 | ·
CCOC(=O)c1cc(CC)sc1NC(=O)c1ccc(N2C(=O)CCC2=O)cc1 | -19 | -7 | 3 | -9 | ·
CCCCCN1CSC(=S)N(Cc2ccccc2)C1 | 27* | 15 | 0 | 26 | 0.045
CCOC(=O)c1sc2ncnc(NCc3ccco3)c2c1C | -12 | -4 | -1 | 3 | 128*
CC(C)Oc1cccc(C(=O)NC(=S)N2CCN(c3ccc(C(F)(F)F)cc3[N+](=O)[O-])CC2)c1 | -8 | 48 | 5 | -38 | 18*
Cc1ccccc1NC(=O)OCc1cccnc1Sc1ccc(Cl)cc1 | -9 | -2 | 9.9* | -25 | 1
CN1CCN(C(c2cccs2)c2nnnn2Cc2ccc(F)cc2)CC1 (configuration not stated) | · | -1 | 0 | · | 0.8
CS(=O)(=O)CCC(C(=O)OCc1ccc(Cl)cc1)N1C(=O)c2ccccc2C1=O (configuration not stated) | -4 | 0 | 3 | 8 | -0.53
Cc1ccc(S(=O)(=O)N2CCC(C(=O)OCc3ccc([N+](=O)[O-])cc3)CC2)cc1 | 7 | 11 | 2 | -34 | -0.0035
COc1ccc(Nc2nc(N/N=C/c3ccc(N(C)C)cc3)nc(C)c2[N+](=O)[O-])cc1 | 5 | -4 | 10.0* | -54 | 0.38
O=C1CC(NNc2ccccc2)C(=O)N1c1ccc(N2CCCCC2)cc1 (configuration not stated) | · | 20 | 3 | · | 0.36
CS/C(=N\S(=O)(=O)c1cccs1)NC(=O)CSc1nc2ccccc2s1 | 24 | -6 | 7 | -38 | -2.2
O=C(O)C1C2CCC(O2)C1C(=O)Nc1ccc(O)cc1 (configuration not stated) | 3 | -6 | 0 | -40 | 0.47
O=C(NC(=S)N1CCN(c2ccc(Cl)cc2[N+](=O)[O-])CC1)c1cccs1 | 23 | 72 | 1 | -10 | 71*
CC1CCCN(S(=O)(=O)c2ccc(C(=O)Nc3ccccc3-c3nc4ccccc4[nH]3)cc2)C1 (configuration not stated) | 3 | 0 | 9.8* | -44 | -0.15
CC(C)CN(CC(C)C)C(=O)Nc1cccc([N+](=O)[O-])c1 | · | -11 | 1 | · | -0.15
COc1ccc(N2CCN(C(=O)CC34CC5CC(CC(C5)C3)C4)CC2)c([N+](=O)[O-])c1 | 1 | 66* | 10.0* | -32 | 0.44
CC1CCCCN1C(=O)CCS(=O)(=O)c1cccc2nonc12 (configuration not stated) | · | -5 | 1 | · | ·
CC1CCCCN1S(=O)(=O)c1coc(C(N)=O)c1 (configuration not stated) | -10 | -5 | 4 | 45* | -0.62
Cc1ccccc1OCc1n(CC(=O)OC2CC(C)CCC2C(C)C)c2ccccc2[n+]1C (configuration not stated) | · | 62* | -2 | · | -0.96
C/C(=N\NC(=O)c1csc(C)c1C)c1ccc(Cl)s1 | -9 | 10 | 2 | -51 | 22*
CC(NC(=O)c1ccc2c(c1)OCCO2)c1ccc(S(N)(=O)=O)cc1 (configuration not stated) | · | -7 | 1 | · | ·
COc1cc2c(cc1NC(=S)Nc1cccc(C(F)(F)F)c1)oc1ccccc12 | -3 | 64* | 1 | -34 | 0.75
O=C(O)CC(NC(=O)C(c1ccccc1)c1ccccc1)c1cccc([N+](=O)[O-])c1 (configuration not stated) | · | · | · | · | -0.574
CC(NC(N)=O)C(=O)NCC(=O)OCc1ccccc1 (configuration not stated) | · | 2 | -1 | · | 1
SMILES | Yeast lifespan up | WT yeast gro inh | RAM inhibit | BB579 growth dn | Cl transport mod
C=CCC1c2cccc(C(=O)O)c2C(=O)N1c1cccc(C)c1 (configuration not stated) | -5 | -1 | -2 | 62* | 0.44
Cc1ccc2oc(=O)n(CCCOc3ccccc3C)c2c1 | · | 64* | 2 | · | 0.02
ClC(Br)=C(n1cnc2ccccc21)n1cnc2ccccc21 | 41* | 14 | 0 | -53 | 0.1
CC1Oc2ccccc2OC1(O)c1ccc2ccccc2n1 (configuration not stated) | 0 | -18 | -1 | -11 | -0.43
COc1ccc2cc(-c3cc(C(=O)OCC(=O)NC4CCS(=O)(=O)C4)c4ccccc4n3)ccc2c1 (configuration not stated) | -1 | 27 | 5 | -22 | 0
COc1cc2c(cc1NC(=S)Nc1cccc3ccccc13)oc1ccccc12 | -12 | 69* | 4 | -72 | -0.029
O=C(CSc1nnc2scc(-c3ccc(Cl)cc3)n12)NCc1ccc2c(c1)OCO2 | -14 | -12 | 0 | -8 | -0.95
CCCc1nn(C)c(C(=O)Nc2cccc(CC)c2)c1Cl | -3 | 33 | 0 | -31 | -0.51
COc1ccc2c(c1)c1nnc(SCC(=O)N3C(C)CCCC3C)nc1n2C (configuration not stated) | -3 | 18 | 8 | -40 | 0.2
CC1CCN(S(=O)(=O)c2ccc(C(=O)Nc3ccccc3-c3nc4ccccc4[nH]3)cc2)CC1 | 3 | 1 | 3 | -16 | 1.5
Cc1ccc(Sc2ncccc2COC(=O)Nc2ccccc2)cc1 | -21 | -12 | 9.2* | -48 | -0.34
CCOC(=O)c1cc(CC)sc1/N=C/C1C(=O)CCCC1=O | · | -9 | 0 | · | -1.6
Cc1ccc2oc(=O)n(CCOc3ccccc3C)c2c1 | · | 6 | 3 | · | 0.54
Cc1cccc(NS(=O)(=O)c2cc(C(=O)N3CCOCC3)ccc2Cl)c1 | · | 8 | 1 | · | -0.014
Cc1cccc(NC(=S)N(Cc2ccco2)C(C)c2cccs2)c1 (configuration not stated) | · | 72* | 2 | · | 0.47
CC(=O)/C(C=Nc1noc(C)c1Br)=C(\C)O | · | · | · | · | -0.109
Fc1ccc(N=C2NN=C(c3cc(F)ccc3F)CS2)cc1 | -6 | 80* | 2 | -6 | 1
CCCCCCCCCCCC(=O)c1c(O)cccc1O | · | 95* | 3 | · | 0.37
Cc1ccc(NC(=O)COC(=O)c2ccc(OCc3c(C)noc3C)cc2)cc1S(=O)(=O)N1CCOCC1 | 3 | -11 | 11* | -48 | -0.8
O=C1C=CC(=O)N1CCCCCCN1C(=O)C=CC1=O | 7 | 92* | -1 | -22 | -1
COc1ccc(CCNc2oc(COc3ccc(Br)cc3)nc2C#N)cc1OC | -2 | 22 | 10.0* | -63 | ·
COc1ccc(NS(=O)(=O)c2cc(NC(=O)c3cc(=O)c4ccccc4o3)ccc2OC)cc1 | · | -18 | 9.6* | · | -1.2
O=C(CSc1nc(-c2ccccc2Cl)ns1)c1ccc(Cl)cc1 | -2 | 34 | 11* | -28 | -0.6
CCn1c(CNC(=O)COc2ccc(C(C)C)cc2)nnc1SCC(=O)Nc1ccc(F)cc1 | -5 | · | 10.0* | -14 | -2.3
Cc1sc2nc(CSCC(=O)Nc3ccccc3C#N)[nH]c(=O)c2c1C | -1 | -3 | 0 | -10 | 1.2
COCC(C)NC(=O)CSc1nc(-c2ccccc2)c(-c2ccccc2)o1 (configuration not stated) | -10 | -24 | 1 | -14 | -0.64
O=C(c1cc(-c2ccncc2)nc2ccccc12)N1CCN(S(=O)(=O)/C=C/c2ccccc2)CC1 | -24 | -3 | -1 | -4 | 0.72
